Data reported in article PMC3517043 (ChemMedChem, 2012).
≈ marks a conversion by molar mass, not a printed value. Read-outs that look alike come from different tables or passages of the source. Square brackets hold non-standard residues; d marks the D form. Ends that are not written are not given here. Peptide text beside a SMILES is read from it. NMeI = CC[C@H](C)[C@H](NC)C(=O)O; NMeV = CN[C@H](C(=O)O)C(C)C; NMeA = CN[C@@H](C)C(=O)O; Sar = CNCC(=O)O

What was measured:
[1] = Solubility by filtration assay; format: physicochemical; details: pH 7.4
[2] = system: differentiated PC-12 cells; assay: Toxicity of peptides alone, MTT cell viability assay; format: cell-based, rat; details: peptide alone at 50 μM, 24 h
Method in brief: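 PC-12 cells differentiated with nerve growth factor (50 ng/mL) for 48 h. Peptide dissolved in a small amount of 60 mM NaOH, diluted to 50 μM in culture medium, and incubated alone with cells for 24 h. Viability read by MTT kit. Controls were NaOH at matching concentration and medium alone. Percentage viability was scaled to 1 μM staurosporine, taken as 100% loss.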

[3] = system: Aβ42-induced toxicity in differentiated PC-12 cells; format: cell-based, rat; details: for IC50: 48 h; for Decrease in activity relative to the corresponding N-Me-A analogue (LDH): original side-chain restored versus N-Me-A at the same position
[4] = system: Aβ42-induced toxicity in differentiated PC-12 cells; format: cell-based, rat; details: for IC50: 24 h; for Decrease in activity relative to the corresponding N-Me-A analogue (MTT): original side-chain restored versus N-Me-A at the same position
Aβ42 = details: read-out: IC50, inhibition of Aβ42 hexamer formation; photo-induced cross-linking of unmodified proteins; cited from earlier work
[5] = system: mouse primary hippocampal neurons; details: cited from earlier work

Molecule | solubility at 1 min ([1]; 10 mM sodium phosphate buffer) | IC50 [3] | IC50 [4] | also measured
CC[C@H](C)[C@H](NC(=O)[C@H](C)NC)C(=O)NCC(=O)N[C@@H](CC(C)C)C(=O)N[C@@H](CCSC)C(=O)N[C@H](C(=O)NCC(=O)NCC(=O)N[C@H](C(=O)N[C@H](C(=O)N[C@H](C(=O)N[C@@H](C)C(=O)O)[C@@H](C)CC)C(C)C)C(C)C)C(C)C [[N-Me-A1]Aβ(31–42), (N-Me)A-IGLMVGGWIA] (H-[NMeA]IGLMVGGVVIA-OH; N-terminus assumed) | 8 ± 1 µM (≈ 8.91 µg/mL) | – | – | Toxicity of the peptide itself (cell viability, MTT) [2]: toxic
CC[C@H](C)[C@H](N)C(=O)N(C)[C@@H](C)C(=O)NCC(=O)N[C@@H](CC(C)C)C(=O)N[C@@H](CCSC)C(=O)N[C@H](C(=O)NCC(=O)NCC(=O)N[C@H](C(=O)N[C@H](C(=O)N[C@H](C(=O)N[C@@H](C)C(=O)O)[C@@H](C)CC)C(C)C)C(C)C)C(C)C [[N-Me-A2]Aβ(31–42), I-(N-Me)A-GLMVGGWIA] (H-I[NMeA]GLMVGGVVIA-OH; N-terminus assumed) | 101 ± 18 µM (≈ 112 µg/mL) | – | – | –
CC[C@H](C)[C@H](N)C(=O)N[C@H](C(=O)N(C)[C@@H](C)C(=O)N[C@@H](CC(C)C)C(=O)N[C@@H](CCSC)C(=O)N[C@H](C(=O)NCC(=O)NCC(=O)N[C@H](C(=O)N[C@H](C(=O)N[C@H](C(=O)N[C@@H](C)C(=O)O)[C@@H](C)CC)C(C)C)C(C)C)C(C)C)[C@@H](C)CC [[N-Me-A3]Aβ(31–42), II-(N-Me)A-LMVGGWIA] | 102 ± 16 µM (≈ 119 µg/mL) | 34 ± 3 µM | 18 ± 1 µM | –
CC[C@H](C)[C@H](N)C(=O)N[C@H](C(=O)NCC(=O)N(C)[C@@H](C)C(=O)N[C@@H](CCSC)C(=O)N[C@H](C(=O)NCC(=O)NCC(=O)N[C@H](C(=O)N[C@H](C(=O)N[C@H](C(=O)N[C@@H](C)C(=O)O)[C@@H](C)CC)C(C)C)C(C)C)C(C)C)[C@@H](C)CC [[N-Me-A4]Aβ(31–42), IIG-(N-Me)A-MVGGWIA] (H-IIG[NMeA]MVGGVVIA-OH; N-terminus assumed) | 127 ± 37 µM (≈ 141 µg/mL) | – | – | –
CC[C@H](C)[C@H](N)C(=O)N[C@H](C(=O)NCC(=O)N[C@@H](CC(C)C)C(=O)N(C)[C@@H](C)C(=O)N[C@H](C(=O)NCC(=O)NCC(=O)N[C@H](C(=O)N[C@H](C(=O)N[C@H](C(=O)N[C@@H](C)C(=O)O)[C@@H](C)CC)C(C)C)C(C)C)C(C)C)[C@@H](C)CC [[N-Me-A5]Aβ(31–42), IIGL-(N-Me)A-VGGWIA] (H-IIGL[NMeA]VGGVVIA-OH; N-terminus assumed) | 105 ± 20 µM (≈ 115 µg/mL) | – | – | –
CC[C@H](C)[C@H](N)C(=O)N[C@H](C(=O)NCC(=O)N[C@@H](CC(C)C)C(=O)N[C@@H](CCSC)C(=O)N(C)[C@@H](C)C(=O)NCC(=O)NCC(=O)N[C@H](C(=O)N[C@H](C(=O)N[C@H](C(=O)N[C@@H](C)C(=O)O)[C@@H](C)CC)C(C)C)C(C)C)[C@@H](C)CC [[N-Me-A6]Aβ(31–42), IIGLM-(N-Me)A-GGWIA] (H-IIGLM[NMeA]GGVVIA-OH; N-terminus assumed) | 87 ± 18 µM (≈ 98.1 µg/mL) | – | – | –
CC[C@H](C)[C@H](N)C(=O)N[C@H](C(=O)NCC(=O)N[C@@H](CC(C)C)C(=O)N[C@@H](CCSC)C(=O)N[C@H](C(=O)N(C)[C@@H](C)C(=O)NCC(=O)N[C@H](C(=O)N[C@H](C(=O)N[C@H](C(=O)N[C@@H](C)C(=O)O)[C@@H](C)CC)C(C)C)C(C)C)C(C)C)[C@@H](C)CC [[N-Me-A7]Aβ(31–42), IIGLMV-(N-Me)A-GWIA] (H-IIGLMV[NMeA]GVVIA-OH; N-terminus assumed) | 88 ± 14 µM (≈ 103 µg/mL) | – | – | –
CC[C@H](C)[C@H](N)C(=O)N[C@H](C(=O)NCC(=O)N[C@@H](CC(C)C)C(=O)N[C@@H](CCSC)C(=O)N[C@H](C(=O)NCC(=O)N(C)[C@@H](C)C(=O)N[C@H](C(=O)N[C@H](C(=O)N[C@H](C(=O)N[C@@H](C)C(=O)O)[C@@H](C)CC)C(C)C)C(C)C)C(C)C)[C@@H](C)CC [[N-Me-A8]Aβ(31–42), IIGLMVG-(N-Me)A-WIA] (H-IIGLMVG[NMeA]VVIA-OH; N-terminus assumed) | 41 ± 12 µM (≈ 48 µg/mL) | 14 ± 1 µM | 12 ± 1 µM | –
CC[C@H](C)[C@H](N)C(=O)N[C@H](C(=O)NCC(=O)N[C@@H](CC(C)C)C(=O)N[C@@H](CCSC)C(=O)N[C@H](C(=O)NCC(=O)NCC(=O)N(C)[C@@H](C)C(=O)N[C@H](C(=O)N[C@H](C(=O)N[C@@H](C)C(=O)O)[C@@H](C)CC)C(C)C)C(C)C)[C@@H](C)CC [[N-Me-A9]Aβ(31–42), IIGLMVGG-(N-Me)A-VIA] (H-IIGLMVGG[NMeA]VIA-OH; N-terminus assumed) | 115 ± 21 µM (≈ 130 µg/mL) | 7 ± 1 µM | 6 ± 1 µM | Improvement of IC50 relative to the parent peptide (LDH) ([3]; relative to Aβ(31–42)): 6 fold; Improvement of IC50 relative to the parent peptide (MTT) ([4]; relative to Aβ(31–42)): 3 fold
CC[C@H](C)[C@H](N)C(=O)N[C@H](C(=O)NCC(=O)N[C@@H](CC(C)C)C(=O)N[C@@H](CCSC)C(=O)N[C@H](C(=O)NCC(=O)NCC(=O)N[C@H](C(=O)N(C)[C@@H](C)C(=O)N[C@H](C(=O)N[C@@H](C)C(=O)O)[C@@H](C)CC)C(C)C)C(C)C)[C@@H](C)CC [[N-Me-A10]Aβ(31–42), IIGLMVGGV-(N-Me)A-IA] | – | – | – | solubility at 1 min [1]: 121 ± 28 µM (≈ 136 µg/mL)
CC[C@H](C)[C@H](N)C(=O)N[C@H](C(=O)NCC(=O)N[C@@H](CC(C)C)C(=O)N[C@@H](CCSC)C(=O)N[C@H](C(=O)NCC(=O)NCC(=O)N[C@H](C(=O)N[C@H](C(=O)N(C)[C@@H](C)C(=O)N[C@@H](C)C(=O)O)C(C)C)C(C)C)C(C)C)[C@@H](C)CC [[N-Me-A11]Aβ(31–42), IIGLMVGGW-(N-Me)A-A] (H-IIGLMVGGVV[NMeA]A-OH; N-terminus assumed) | 86 ± 22 µM (≈ 95.8 µg/mL) | 37 ± 3 µM | 10 ± 1 µM | –
CC[C@H](C)[C@H](N)C(=O)N[C@H](C(=O)NCC(=O)N[C@@H](CC(C)C)C(=O)N[C@@H](CCSC)C(=O)N[C@H](C(=O)NCC(=O)NCC(=O)N[C@H](C(=O)N[C@H](C(=O)N[C@H](C(=O)N(C)[C@@H](C)C(=O)O)[C@@H](C)CC)C(C)C)C(C)C)C(C)C)[C@@H](C)CC [[N-Me-A12]Aβ(31–42)] (H-IIGLMVGGVVI[NMeA]-OH; N-terminus assumed) | 28 ± 13 µM (≈ 32.4 µg/mL) | – | – | –
CC[C@H](C)[C@H](N)C(=O)N[C@H](C(=O)N(C)CC(=O)N[C@@H](CC(C)C)C(=O)N[C@@H](CCSC)C(=O)N[C@H](C(=O)NCC(=O)NCC(=O)N[C@H](C(=O)N[C@H](C(=O)N[C@H](C(=O)N[C@@H](C)C(=O)O)[C@@H](C)CC)C(C)C)C(C)C)C(C)C)[C@@H](C)CC [[N-Me-G3]Aβ(31–42), II-(N-Me)G-LMVGGWIA] | 118 ± 11 µM (≈ 136 µg/mL) | – | 26 ± 1 µM | Decrease in activity relative to the corresponding N-Me-A analogue (MTT) [4]: 1.4 fold
CC[C@H](C)[C@H](N)C(=O)N[C@H](C(=O)NCC(=O)N[C@@H](CC(C)C)C(=O)N[C@@H](CCSC)C(=O)N[C@H](C(=O)NCC(=O)N(C)CC(=O)N[C@H](C(=O)N[C@H](C(=O)N[C@H](C(=O)N[C@@H](C)C(=O)O)[C@@H](C)CC)C(C)C)C(C)C)C(C)C)[C@@H](C)CC [[N-Me-G8]Aβ(31–42), IIGLMVG-(N-Me)G-WIA] (H-IIGLMVG[Sar]VVIA-OH; N-terminus assumed) | 18 ± 2 µM (≈ 20.8 µg/mL) | 71 ± 20 µM | 28 ± 1 µM | Decrease in activity relative to the corresponding N-Me-A analogue (LDH) [3]: 5.0 fold; Decrease in activity relative to the corresponding N-Me-A analogue (MTT) [4]: 2.3 fold
CC[C@H](C)[C@H](NC)C(=O)N[C@H](C(=O)NCC(=O)N[C@@H](CC(C)C)C(=O)N[C@@H](CCSC)C(=O)N[C@H](C(=O)NCC(=O)NCC(=O)N[C@H](C(=O)N[C@H](C(=O)N[C@H](C(=O)N[C@@H](C)C(=O)O)[C@@H](C)CC)C(C)C)C(C)C)C(C)C)[C@@H](C)CC [[N-Me-I1]Aβ3(31–42), (N-Me)I-IGLMVGGWIA] (H-[NMeI]IGLMVGGVVIA-OH; N-terminus assumed) | 7 ± 1 µM (≈ 8.09 µg/mL) | – | – | Toxicity of the peptide itself (cell viability, MTT) ([2]; listed as [N-Me-I1]Aβ(31–42)): as toxic as [N-Me-A1]Aβ(31–42)
CC[C@H](C)[C@H](N)C(=O)N[C@H](C(=O)NCC(=O)N[C@@H](CC(C)C)C(=O)N[C@@H](CCSC)C(=O)N[C@H](C(=O)NCC(=O)NCC(=O)N[C@H](C(=O)N[C@H](C(=O)N(C)[C@H](C(=O)N[C@@H](C)C(=O)O)[C@@H](C)CC)C(C)C)C(C)C)C(C)C)[C@@H](C)CC [[N-Me-I11]Aβ3(31–42), IIGLMVGGW-(N-Me)I-A] (H-IIGLMVGGVV[NMeI]A-OH; N-terminus assumed) | 132 ± 34 µM (≈ 153 µg/mL) | 49 ± 3 µM | 13 ± 1 µM | –
CC[C@H](C)[C@H](N)C(=O)N[C@H](C(=O)NCC(=O)N[C@@H](CC(C)C)C(=O)N[C@@H](CCSC)C(=O)N[C@H](C(=O)NCC(=O)NCC(=O)N(C)[C@H](C(=O)N[C@H](C(=O)N[C@H](C(=O)N[C@@H](C)C(=O)O)[C@@H](C)CC)C(C)C)C(C)C)C(C)C)[C@@H](C)CC [[N-Me-V9]Aβ(31–42), IIGLMVGG-(N-Me)V-VIA] (H-IIGLMVGG[NMeV]VIA-OH; N-terminus assumed) | 136 ± 18 µM (≈ 157 µg/mL) | 67 ± 8 µM | 6 ± 1 µM | Decrease in activity relative to the corresponding N-Me-A analogue (LDH) [3]: 9.6 fold
IIGLMVGGVVIA-OH [Aβ(31–42), IIGLMVGGVVIA] | – | 43 ± 2 µM | 18 ± 1 µM | solubility at 1 min [1]: 25 ± 4 µM; IC50 (Aβ42): 23 ± 4 µM; Rescue from Aβ42-induced inhibition of miniature excitatory postsynaptic current frequency [5]: rescued
